Calls of active or inactive are those of the source. The calls are words filed in the database; no cut-off is given here.
Assays:
[1] = Prodrug conversion at pH 1.2 assessed as hydrolysis up to 24 hrs by HPLC analysis; assay type: physicochemical; conditions: buffer, pH 1.2, 24 h
Method in brief: (§1)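 Prodrugs held at 37 °C for up to 24 h in phosphate-buffered saline adjusted to pH 1.2 or pH 7.4. Samples taken at set intervals. Released parent drugs quantified by C18 HPLC with methanol/0.1% H3PO4 90:10 (pH 2.3), 25 °C, 1.0 mL/min, 254 nm. Run in triplicate.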

[2] = Prodrug conversion at pH 7.4 assessed as hydrolysis up to 24 hrs by HPLC analysis; assay type: physicochemical; conditions: buffer, pH 7.4, 24 h; method in brief: as §1
Mus musculus [3] = test: Antiinflammatory activity in Kunming mouse assessed as inhibition of xylene-induced auricle tumefaction at 0.2 mmol/kg, po qd administered prior to challenge for 5 days measured 30 mins post challenge; assay type: functional
Method in brief: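 Male Kunming mice (18-22 g), ten per group, dosed once daily for 5 days at 0.2 mmol/kg; controls got 0.9% NaCl. A 7 mm filter soaked in xylene was held on the right ear for 30 s, 1 h after the last dose. Mice were killed 30 min later and 7 mm ear punches taken. Inhibition = (1 − a/b)×100%, from tumefaction degree of control and test groups.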

Hydroxyapatite = test: Binding affinity to bone mineral hydroxyapatite after 30 mins by RP-HPLC analysis
Method in brief: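 Each compound (10 mL, 0.1 mmol/L in water) stirred vigorously with 20, 40 or 80 mg hydroxyapatite for 30 min. Then analysed by HPLC on C18 with methanol/0.1% H3PO4 90:10 (pH 2.3), 25 °C, 1.0 mL/min, 254 nm detection. n = 3.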

[4] = AUC (0 to infinity) in Sprague-Dawley rat at 5.26 mg/kg, po; assay type: ADME, organism-based; set-up: time infinity, dose 5.26 mg/kg, route oral; conditions: plasma
Method in brief: (§2)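 SD rats of either sex (200 ± 20 g), six per group, dosed by gastric intubation after recovery from anesthesia. Arterial blood (~0.5 mL) drawn predose and at 0.17, 0.33, 0.5, 0.75, 1, 1.5, 2, 2.5, 3, 4, 5, 7 and 9 h. Plasma separated at once by centrifugation. Rhein in plasma measured by HPLC with diode-array detection.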

Rattus norvegicus [5] = test: AUC (0 to 9 hrs) in Sprague-Dawley rat assessed as rhein at 10 mg/kg, po; assay type: ADME, organism-based, Plasma; set-up: time < 9 hr, dose 10 mg/kg, route oral; conditions: in vivo; method in brief: as §2
Rattus norvegicus [6] = test: Half life in Sprague-Dawley rat assessed as rhein at 10 mg/kg, po; assay type: ADME, organism-based; set-up: dose 10 mg/kg, route oral; conditions: in vivo; method in brief: as §2
[7] = AUC (0 to 9 hrs) in Sprague-Dawley rat at 5.26 mg/kg, po; assay type: ADME, organism-based; set-up: time < 9 hr, dose 5.26 mg/kg, route oral; conditions: plasma; method in brief: as §2
[8] = Tmax in Sprague-Dawley rat at 5.26 mg/kg, po; assay type: ADME, organism-based; set-up: dose 5.26 mg/kg, route oral; conditions: in vivo; method in brief: as §2
Rattus norvegicus [9] = test: MRT (0 to 9 hrs) in Sprague-Dawley rat assessed as rhein at 10 mg/kg, po; assay type: ADME, organism-based; set-up: dose 10 mg/kg, route oral; conditions: in vivo; method in brief: as §2
[10] = Half life in Sprague-Dawley rat at 5.26 mg/kg, po; assay type: ADME, organism-based; set-up: dose 5.26 mg/kg, route oral; conditions: in vivo; method in brief: as §2
[11] = MRT (0 to infinity) in Sprague-Dawley rat at 5.26 mg/kg, po; assay type: ADME, organism-based; set-up: dose 5.26 mg/kg, route oral; conditions: in vivo; method in brief: as §2
[12] = MRT (0 to 9 hrs) in Sprague-Dawley rat at 5.26 mg/kg, po; assay type: ADME, organism-based; set-up: dose 5.26 mg/kg, route oral; conditions: in vivo; method in brief: as §2
Rattus norvegicus [13] = test: Cmax in Sprague-Dawley rat assessed as rhein at 10 mg/kg, po; assay type: ADME, organism-based; set-up: dose 10 mg/kg, route oral; conditions: in vivo; method in brief: as §2
Rattus norvegicus [14] = test: Tmax in Sprague-Dawley rat assessed as rhein at 10 mg/kg, po; assay type: ADME, organism-based; set-up: dose 10 mg/kg, route oral; conditions: in vivo; method in brief: as §2
Rattus norvegicus [15] = test: MRT (0 to infinity) in Sprague-Dawley rat assessed as rhein at 10 mg/kg, po; assay type: ADME, organism-based; set-up: dose 10 mg/kg, route oral; conditions: in vivo; method in brief: as §2
Rattus norvegicus [16] = test: AUC (0 to infinity) in Sprague-Dawley rat assessed as rhein at 10 mg/kg, po; assay type: ADME, organism-based, Plasma; set-up: time infinity, dose 10 mg/kg, route oral; conditions: in vivo; method in brief: as §2
[17] = Cmax in Sprague-Dawley rat at 5.26 mg/kg, po; assay type: ADME, organism-based; set-up: dose 5.26 mg/kg, route oral; conditions: in vivo; method in brief: as §2
[18] = AUC (0 to infinity) in Sprague-Dawley rat at 10 mg/kg, po; assay type: ADME, organism-based; set-up: time infinity, dose 10 mg/kg, route oral; conditions: plasma; method in brief: as §2
[19] = MRT (0 to infinity) in Sprague-Dawley rat at 10 mg/kg, po; assay type: ADME, organism-based; set-up: dose 10 mg/kg, route oral; conditions: in vivo; method in brief: as §2
[20] = MRT (0 to 9 hrs) in Sprague-Dawley rat at 10 mg/kg, po; assay type: ADME, organism-based; set-up: dose 10 mg/kg, route oral; conditions: in vivo; method in brief: as §2
[21] = AUC (0 to 9 hrs) in Sprague-Dawley rat at 10 mg/kg, po; assay type: ADME, organism-based; set-up: time < 9 hr, dose 10 mg/kg, route oral; conditions: plasma; method in brief: as §2
[22] = Half life in Sprague-Dawley rat at 10 mg/kg, po; assay type: ADME, organism-based; set-up: dose 10 mg/kg, route oral; conditions: in vivo; method in brief: as §2
[23] = Tmax in Sprague-Dawley rat at 10 mg/kg, po; assay type: ADME, organism-based; set-up: dose 10 mg/kg, route oral; conditions: in vivo; method in brief: as §2
[24] = Cmax in Sprague-Dawley rat at 10 mg/kg, po; assay type: ADME, organism-based; set-up: dose 10 mg/kg, route oral; conditions: in vivo; method in brief: as §2
Mus musculus [25] = test: Ulcerogenic activity in Kunming mouse assessed as ulcer index at 1 mmol/kg, po measured after 4 hrs; assay type: toxicity, organism-based; conditions: in vivo
Method in brief: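 Kunming mice of either sex (18-22 g), ten per group, fasted from food and water for 24 h. Then given 1.0 mmol/kg orally as a suspension in 1% methylcellulose. Killed at 4 h; stomachs fixed 30 min in 10% formaldehyde, opened along the greater curvature and ulcers measured under a magnifier. Ulcer index = summed lesion length (mm) per stomach averaged over 10 animals.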

Drug metabolism [1]	Drug metabolism [2]	Activity (Hydroxyapatite)	SMILES	inhibition in vivo at 200 µmol/kg (Mus musculus [3])	also measured
Active	Active	Active	CC(=O)Oc1ccccc1C(=O)OCCOC(=O)c1cc(OC(C)=O)c2c(c1)C(=O)c1cccc(OC(C)=O)c1C2=O	19.9%	
Active		Active	O=C(O)c1cc(O)c2c(c1)C(=O)c1cccc(O)c1C2=O [RHEIN]		AUC(0-inf) [4]: 1380 ng·h/mL; AUC (Rattus norvegicus [5]): 1178 ng·h/mL; t1/2 (Rattus norvegicus [6]): 2.771 h; AUC(0-t) at 9 h [7]: 1170 ng·h/mL; Tmax [8]: 2.04 h; MRT (Rattus norvegicus [9]): 4.291 h; half-life [10]: 1.24 h; MRT inf [11]: 3.78 h; MRT last [12]: 2.92 h; Cmax (Rattus norvegicus [13]): 291 ng/mL; Tmax (Rattus norvegicus [14]): 2.917 h; MRT (Rattus norvegicus [15]): 5.699 h; AUC (Rattus norvegicus [16]): 1394 ng·h/mL; Cmax [17]: 432 ng/mL
Active	Active	Active	O=C(OCCOCCOCCO)c1cc(O)c2c(c1)C(=O)c1cccc(O)c1C2=O	17.4%	
Active	Active	Active	COc1ccc2cc(C(C)C(=O)OCCOC(=O)c3cc(O)c4c(c3)C(=O)c3cccc(O)c3C4=O)ccc2c1 (stereo not given)	23.9%	AUC(0-inf) [18]: 4860 ng·h/mL; MRT inf [19]: 4.23 h; MRT last [20]: 3.46 h; AUC(0-t) at 9 h [21]: 4420 ng·h/mL; half-life [22]: 2.19 h; Tmax [23]: 1.75 h; Cmax [24]: 1090 ng/mL; UI (Mus musculus [25]): 5.8
Active	Active	Active	CC(C)Cc1ccc(C(C)C(=O)OCCOC(=O)c2cc(O)c3c(c2)C(=O)c2cccc(O)c2C3=O)cc1 (stereo not given)	41.2%	UI (Mus musculus [25]): 5.8
Active	Active	Active	CC(=O)Oc1cccc2c1C(=O)c1c(OC(C)=O)cc(C(=O)OCCOCCOCCOC(=O)C(C)c3ccc(CC(C)C)cc3)cc1C2=O (stereo not given)	29.3%	
Active	Active	Active	CC(C)Cc1ccc(C(C)C(=O)OCCOCCOCCOC(=O)c2cc(O)c3c(c2)C(=O)c2cccc(O)c2C3=O)cc1 (stereo not given)	33.9%	UI (Mus musculus [25]): 5.8
Active	Active	Active	CC(=O)Oc1cccc2c1C(=O)c1c(OC(C)=O)cc(C(=O)OCCOCCOCCO)cc1C2=O	19.5%	
Active	Active	Active	CC(C)Cc1ccc(C(C)C(=O)OCCOCCOC(=O)c2cc(O)c3c(c2)C(=O)c2cccc(O)c2C3=O)cc1 (stereo not given)	32.7%	UI (Mus musculus [25]): 5.8
	Active	inactive	CC(C)Cc1ccc(C(C)C(=O)O)cc1 (stereo not given) [IBUPROFEN]	32%	UI (Mus musculus [25]): 8.3
Active	Active	Active	O=C(OCCO)c1cc(O)c2c(c1)C(=O)c1cccc(O)c1C2=O	13.9%	
Active	Active	Active	CC(=O)Oc1ccccc1C(=O)OCCOC(=O)c1cc(O)c2c(c1)C(=O)c1cccc(O)c1C2=O	19.6%	
Active	Active	Active	O=C(OCCOCCO)c1cc(O)c2c(c1)C(=O)c1cccc(O)c1C2=O	17.2%	
		Active	CC(=O)Oc1cccc2c1C(=O)c1c(OC(C)=O)cc(C(=O)O)cc1C2=O [DIACEREIN]	29.2%	
Active	Active	Active	COc1ccc2cc(C(C)C(=O)OCCOC(=O)c3cc(OC(C)=O)c4c(c3)C(=O)c3cccc(OC(C)=O)c3C4=O)ccc2c1 (stereo not given)	24.4%	
Active	Active	Active	CC(=O)Oc1cccc2c1C(=O)c1c(OC(C)=O)cc(C(=O)OCCOCCOC(=O)C(C)c3ccc(CC(C)C)cc3)cc1C2=O (stereo not given)	33%	
Active	Active	Active	COc1ccc2c(c1)c(CC(=O)OCCOC(=O)c1cc(OC(C)=O)c3c(c1)C(=O)c1cccc(OC(C)=O)c1C3=O)c(C)n2C(=O)c1ccc(Cl)cc1	23.4%	
Active	Active	Active	O=C(Cc1ccccc1Nc1c(Cl)cccc1Cl)OCCOC(=O)c1cc(O)c2c(c1)C(=O)c1cccc(O)c1C2=O	43.9%	
			O=C(O)Cc1ccccc1Nc1c(Cl)cccc1Cl [DICLOFENAC]	41.9%	
Active	Active	Active	CC(=O)Oc1cccc2c1C(=O)c1c(OC(C)=O)cc(C(=O)OCCOC(=O)Cc3ccccc3Nc3c(Cl)cccc3Cl)cc1C2=O	44%	
Active	Active	Active	CC(=O)Oc1cccc2c1C(=O)c1c(OC(C)=O)cc(C(=O)OCCO)cc1C2=O	16%	
Active	Active	Active	CC(=O)Oc1cccc2c1C(=O)c1c(OC(C)=O)cc(C(=O)OCCOC(=O)C(C)c3ccc(CC(C)C)cc3)cc1C2=O (stereo not given)	35.2%	
Active	Active	Active	CC(=O)Oc1cccc2c1C(=O)c1c(OC(C)=O)cc(C(=O)OCCOCCO)cc1C2=O	15%	
